Measured values: ChEMBL document CHEMBL1134085, “Discovery of potent and selective phenylalanine derived CCR3 antagonists. Part 1” (Bioorg Med Chem Lett, 2001)
Several values for one entry are separate records, joined by “and”; a condition that tells them apart may be missing. Identical values can stand only once. Where a SMILES comes first, the peptide text is derived from it. The star is where a group is joined. Cbz = O=C(OCc1ccccc1)*

Assays:
[1] = biological target: T1, C-C chemokine receptor type 3 (Homo sapiens, UniProt P51677); experiment: Inhibitory activity against human eosinophil C-C chemokine receptor type 3 using [125I]- human eotaxin as the radioligand
T1 sequence (P51677 whole entry): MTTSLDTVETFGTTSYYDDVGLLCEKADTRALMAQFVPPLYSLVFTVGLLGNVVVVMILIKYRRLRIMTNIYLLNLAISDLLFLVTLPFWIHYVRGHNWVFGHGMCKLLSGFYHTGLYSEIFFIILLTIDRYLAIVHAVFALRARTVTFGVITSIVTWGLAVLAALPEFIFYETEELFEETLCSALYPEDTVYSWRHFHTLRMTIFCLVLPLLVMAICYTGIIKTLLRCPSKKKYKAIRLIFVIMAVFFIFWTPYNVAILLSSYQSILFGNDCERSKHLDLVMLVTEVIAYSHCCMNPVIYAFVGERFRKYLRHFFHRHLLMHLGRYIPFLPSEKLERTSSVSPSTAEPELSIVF
Outline: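 Competition binding on CCR3 from purified human eosinophils as receptor source, with [125I]human eotaxin as radioligand; IC50 taken as displacement of radioligand binding.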

[2] = biological target: T1, C-C chemokine receptor type 3; experiment: […] against C-C chemokine receptor type 3 by displacing Eotaxin radioligand, using [Ca2+] mobilization assay; assay type: functional
Outline: (§1)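 Functional antagonism was tested in RBL-2H3 cells expressing CCR3. Cells were challenged with eotaxin or eotaxin-2, and the resulting rise in intracellular Ca2+ was measured. Inhibition of this calcium mobilization is reported as an IC50 in nM.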

[3] = biological target: T1, C-C chemokine receptor type 3; experiment: […] activity against C-C chemokine receptor type 3 by displacing [125I]-MCP-4 radioligand, using CCR3 binding assay
[4] = biological target: T1, C-C chemokine receptor type 3; experiment: […] activity against C-C chemokine receptor type 3 by displacing Eotaxin-2 radioligand, using [Ca2+] mobilization assay; assay type: functional; outline: as §1

Structure (SMILES) | IC50 [1] [nM] | further results
CCOC(=O)[C@@H](NC(=O)c1ccccc1)c1ccccc1 | > 20000 | 
COC(=O)[C@H](Cc1ccc([N+](=O)[O-])cc1)NC(=O)c1cccc2ccccc12 | 5 | IC50 [2]: 38 nM; IC50 [3]: 7 nM; IC50 [4]: 35 nM and 20 nM
CCOC(=O)[C@H](Cc1ccc(O)cc1)NS(=O)(=O)c1ccc(C)cc1 | 16000 | 
CCOC(=O)[C@H](Cc1ccc([N+](=O)[O-])cc1)NC(=O)c1ccccc1 | 49 | 
CCOC(=O)[C@H](Cc1ccc(O)cc1)NC(=O)[C@H](CC(N)=O)NC(=O)OCc1ccccc1 (Cbz-Asn-Tyr-OEt) | > 25000 | 
CCOC(=O)[C@H](Cc1ccc(O)cc1)NC(=O)c1ccccn1 | 1700 | 
CCOC(=O)[C@H](Cc1ccc(O)cc1)NC(=O)Nc1ccccc1 | > 33000 | 
CCOC(=O)[C@@H](Cc1ccc(O)cc1)NC(=O)c1ccccc1 | > 50000 | 
CCOC(=O)[C@H](CCc1ccccc1)NC(=O)c1ccccc1 | 5950 | 
CCOC(=O)[C@H](Cc1ccccc1)NC(=O)c1ccccc1 | 190 | 
CCOC(=O)[C@H](Cc1ccc(O)cc1)NC(=O)[C@H](Cc1ccccc1)NC(=O)OCc1ccccc1 (Cbz-Phe-Tyr-OEt) | 6250 | 
CCOC(=O)[C@H](Cc1ccc(O)cc1)NC(=O)c1cccc2ccccc12 | 80 | 
CCOC(=O)[C@H](Cc1ccc([N+](=O)[O-])cc1)NC(=O)c1ccc(C)cc1C | 3 | 
CCCC(=O)[C@H](Cc1ccc([N+](=O)[O-])cc1)NC(=O)c1cccc2ccccc12 | > 33000 | 
CCOC(=O)[C@H](Cc1ccc(O)cc1)NC(=O)[C@H](CO)NC(=O)OCc1ccccc1 (Cbz-Ser-Tyr-OEt) | > 25000 | 
CCOC(=O)[C@H](Cc1c[nH]c2ccccc12)NC(=O)c1ccccc1 | 325 | 
O=C(N[C@@H](Cc1ccc([N+](=O)[O-])cc1)C(=O)OCc1ccccc1)c1cccc2ccccc12 | 18 | 
O=C(N[C@@H](Cc1ccc([N+](=O)[O-])cc1)C(=O)NCc1ccccc1)c1cccc2ccccc12 | 4000 | 
CCOC(=O)[C@H](Cc1ccc(O)cc1)NC(=O)Cc1ccccc1 | 2600 | 
CC(C)OC(=O)[C@H](Cc1ccc([N+](=O)[O-])cc1)NC(=O)c1cccc2ccccc12 | 21 | 
CCOC(=O)[C@H](Cc1ccc([N+](=O)[O-])cc1)NC(=O)c1cccc2ccccc12 | 8 | 
CCOC(=O)[C@H](Cc1cc(I)c(O)c(I)c1)NC(=O)c1ccccc1 | 535 | 
CCOC(=O)[C@H](Cc1ccc(O)cc1)NC(=O)[C@H](CCC(N)=O)NC(=O)OCc1ccccc1 (Cbz-Gln-Tyr-OEt) | > 25000 | 
CN(C)C(=O)[C@H](Cc1ccc([N+](=O)[O-])cc1)NC(=O)c1cccc2ccccc12 | > 33000 | 
CC(C)(C)OC(=O)[C@H](Cc1ccc([N+](=O)[O-])cc1)NC(=O)c1cccc2ccccc12 | 57 | 
CCOC(=O)[C@H](C)NC(=O)c1ccccc1 | 9000 | 
CCOC(=O)[C@H](Cc1ccc(O)cc1)NC(=O)c1ccccc1 | 383 | 
